Laboratory results from PubChem BioAssay.
The source made the active and inactive calls.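 How the source made its calls, unless noted: active means NADPH fluorescence slope more negative than the mean of all samples by about 3 SD, 99.7% confidence; inactive means the rest.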

What was measured:
[1] = inhibitors of TNFa-induced NFkB p65 translocation, primary screen, imaging, HUVEC, MLSMR starter and 10KST1 sets (AID 438;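 active means inhibition above 20% together with a positive visual image hit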;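 further: compound added about 3h40 before a 20 min TNFalpha stimulation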;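 on inhibition: signal is the nuclear over cytoplasmic p65 intensity ratio per well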); conditions: HUVEC TNFa-induced p65 nuclear translocation; cell count: measured here: nuclei count (cytotoxicity indicator), at 2.08 µM; inhibition: at 2 µM, stronger effect = higher value, 0% TNFa-plus-vehicle, 100% no-TNFa wells
[2] = inhibitors of E-selectin induction by TNFa, primary screen, imaging, HUVEC, immunofluorescence, MLSMR starter and 10KST1 sets (AID 487;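 active means visually confirmed hit in the image check and inhibition above 20%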;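 on inhibition: signal is fraction of cell area covered by stained E-selectin grains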;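 on nuclei count: 100% = median nuclei count of all wells on the same plate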); conditions: HUVEC TNFalpha-induced E-selectin immunofluorescence imaging, at 2 µM; inhibition: stronger effect = higher value; nuclei count: measured here: cell number, toxicity
[3] = DUSP6 inhibitors restoring Erk phosphorylation by chemical complementation, primary imaging in DUSP6-transfected HeLa (AID 609;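 active means compounds giving at least 50% inhibition in the cell-based MKP-3 phosphatase rescue imaging test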;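 on inhibition: phospho-Erk level distribution per well compared with pooled transfected vehicle control wells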); conditions: HeLa MKP-3 transfected, phospho-Erk imaging KS statistic, at 10 µM, cells stimulated with TPA for 15 min
[4] = target: Dual specificity protein phosphatase 6 (Homo sapiens) (UniProt Q16828); assay: as above; conditions: HeLa MKP-3 transfected, phospho-Erk imaging KS statistic; at 10 µM; stronger effect = higher value; cells stimulated with TPA for 15 min
[5] = target: Voltage-gated potassium channel subunit beta-2 (Rattus norvegicus) (UniProt P62483); assay: KvBeta enzyme negative modulators, primary screen, biochemical, NADPH fluorescence (AID 622;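 active means fluorescence slope higher than the sample average by over 3 SD, cut at about -0.22 in these data, passing the limit was not always enough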;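 further: slope of raw intensity against log time taken from 70 to 1610 s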); conditions: recombinant KvBeta, 4-cyanobenzaldehyde reduction, at 10 µM, stronger effect = higher value
[6] = target: Voltage-gated potassium channel subunit beta-2 (Rattus norvegicus) (UniProt P62483); assay: KvBeta positive modulators, primary screen, biochemical, NADPH fluorescence (AID 623); conditions: Recombinant KvBeta, NADPH fluorescence decrease slope, 10 min; at 10 µM; stronger effect = lower value;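 further: fluorescence intensity change per second fitted from 20 to 320 s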
[7] = target: Alpha-2C adrenergic receptor (Homo sapiens) (UniProt P18825); assay: modulators of alpha2C/GIRK thallium flux, primary screen, cell-based, HEK293 alpha2C/GIRK1/2 (AID 624;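 active means fluorescence slope after compound addition differing from the mean of all screened samples at 99.7% confidence, in either direction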;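 further: slope of fluorescence ratio to pre-addition baseline per second over 15 to 24 s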); conditions: thallium flux BTC fluorescence, at 10 µM, actives lie on both sides
[8] = inhibitors of larval lipid processing in zebrafish, primary screen, whole organism, PED6 fluorescence, gall bladder and intestine (AID 686;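 active means a full or partial loss of lipid-probe fluorescence in the fish gall bladder, intestine or both, judged by eye; inactive means no fluorescence loss, or compound toxic to the fish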;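 further: larvae 5 to 7 days old with five fish per well; signal comes from phospholipase A2 cleavage of quenched PED6 carried via bile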); conditions: Zebrafish larvae PED6 lipid processing, fluorescence scoring; screened at 20 µM (by protocol)
Summary of the method: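 Incubation: overnight exposure of larvae to compound plus PED6 / Test system: live zebrafish larvae aged 5-7 days, whole organism / Amount: 5 larvae per well / Read-out basis: visual per-well fluorescence inhibition score / Signal: visual fluorescence microscopy scoring of gall bladder, gut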

[9] = inhibitors of Chlamydomonas gravitaxis, primary screen, whole organism, Chlamydomonas reinhardtii, WT vs cilia-less mutant, absorbance, 96-well (AID 463189;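 active means inhibition at or above 50% relative to wild type and mutant plate controls; inactive means inhibition below 50%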;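 further: 0% = wild type cc124 cells in DMSO and 100% = ciliumless bld1 mutant cells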); conditions: OD600 absorbance, 2 days, at 10 µM, stronger effect = higher value
[10] = measured here: cell density z-score
[11] = measured here: nuclear c-Myc green intensity z-score
[12] = measured here: nuclear pErk red intensity z-score, stronger effect = higher value

Chain of Dual specificity protein phosphatase 6 (Homo sapiens) (Q16828 whole entry, looked up): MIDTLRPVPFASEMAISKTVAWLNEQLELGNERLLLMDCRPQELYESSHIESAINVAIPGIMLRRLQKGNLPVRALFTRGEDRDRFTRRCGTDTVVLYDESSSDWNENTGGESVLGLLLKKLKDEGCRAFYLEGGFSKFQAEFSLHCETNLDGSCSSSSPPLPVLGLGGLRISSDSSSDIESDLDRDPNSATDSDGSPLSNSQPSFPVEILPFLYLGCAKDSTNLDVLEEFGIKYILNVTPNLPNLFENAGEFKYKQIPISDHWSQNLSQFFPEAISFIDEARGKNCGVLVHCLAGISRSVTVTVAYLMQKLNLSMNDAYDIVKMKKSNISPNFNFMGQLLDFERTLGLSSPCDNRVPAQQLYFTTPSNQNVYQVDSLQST
Chain of Voltage-gated potassium channel subunit beta-2 (Rattus norvegicus) (P62483 whole entry, looked up): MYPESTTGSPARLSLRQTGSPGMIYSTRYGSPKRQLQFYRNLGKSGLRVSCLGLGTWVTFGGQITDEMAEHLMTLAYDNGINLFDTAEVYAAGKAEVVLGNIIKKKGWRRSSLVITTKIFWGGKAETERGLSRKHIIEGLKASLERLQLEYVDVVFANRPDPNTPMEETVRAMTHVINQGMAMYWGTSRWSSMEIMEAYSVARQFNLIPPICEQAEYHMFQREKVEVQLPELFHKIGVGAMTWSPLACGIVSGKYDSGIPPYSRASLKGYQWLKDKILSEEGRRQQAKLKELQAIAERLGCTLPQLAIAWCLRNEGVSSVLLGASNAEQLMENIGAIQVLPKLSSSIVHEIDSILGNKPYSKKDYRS
Chain of Alpha-2C adrenergic receptor (Homo sapiens) (P18825 whole entry, looked up): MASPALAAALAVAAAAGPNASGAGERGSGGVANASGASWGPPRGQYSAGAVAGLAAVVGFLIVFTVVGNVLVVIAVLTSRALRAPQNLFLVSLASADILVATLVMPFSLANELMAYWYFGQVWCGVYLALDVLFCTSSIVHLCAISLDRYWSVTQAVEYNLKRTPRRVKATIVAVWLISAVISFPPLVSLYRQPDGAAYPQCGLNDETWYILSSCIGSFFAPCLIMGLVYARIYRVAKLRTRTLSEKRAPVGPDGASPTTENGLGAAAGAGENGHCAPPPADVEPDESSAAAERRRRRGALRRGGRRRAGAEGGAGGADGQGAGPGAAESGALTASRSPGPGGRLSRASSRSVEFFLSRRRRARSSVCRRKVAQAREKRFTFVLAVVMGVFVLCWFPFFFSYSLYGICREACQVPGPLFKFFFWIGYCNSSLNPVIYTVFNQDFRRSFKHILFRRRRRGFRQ

Row | Structure (SMILES) | cell count [1] | inhibition [1] | inhibition [2] | nuclei count [2] [%] | z-score [3, 10] | z-score [3, 11] | z-score [3, 12] | inhibition [4] | fluorescence slope [5] | NADPH fluorescence slope [6] | slope [7] | outcome [8] | inhibition [9]
1 | COc1ccc(/C=C/C2=NC(=C\N(C)C)/C(=O)O2)cc1 | 558 | 0.1% (inactive) | -26.3% (inactive) | 155 | -0.557 | 0.899 | -1.61 | 5.26% (inactive) | -0.303 (inactive) | 4.9e-06 (inactive) | 0.00517 (inactive) | inactive | -3.9% (inactive)
2 | CCCCOC(=O)Nc1ccc(S(=O)(=O)Nc2nc(C)cc(C)n2)cc1 | 515 | -10.1% (inactive) | -17.4% (inactive) | 128 | 0.944 | 1.82 | -0.786 | 2.92% (inactive) | -0.439 (inactive) | -1.7e-05 (inactive) | 0.00517 (inactive) | inactive | -15.6% (inactive)
3 | O=C(NC1(C(F)(F)F)C(=O)Nc2c1c(=O)[nH]c(=O)n2-c1ccccc1)c1cccnc1 (stereo not drawn) | 471 | 1.9% (inactive) | -47.1% (inactive) | 106 | -0.151 | -1.59 | 0.837 | 3.5% (inactive) | -0.52 (inactive) | -2.5e-05 (inactive) | 0.00618 (inactive) | inactive | 32% (inactive)
4 | CC(C)CC(=O)Nc1ncnc2c1C(=O)CC(C)(C)C2 | 635 | -9.9% (inactive) | 35.4% (inactive) | 167 | 0.463 | -0.408 | 0.517 | 1.12% (inactive) | -0.413 (inactive) | -5.4e-05 (inactive) | 0.00518 (inactive) | inactive | -3.52% (inactive)
5 | CCNc1nc(Oc2ccccc2)nc(OC(C)C(=O)OCC)n1 (stereo not drawn) | 674 | 1.4% (inactive) | -19.3% (inactive) | 172 | -0.682 | -0.0206 | 2.56 | -2.07% (inactive) | -0.532 (inactive) | -6.7e-05 (inactive) | 0.00506 (inactive) | inactive | -3.35% (inactive)
6 | Cc1ccc(SCc2c(C#N)c3ccccc3n2C)cc1 | 288 | -2.4% (inactive) | -79.2% (inactive) | 129 | -1.74 | 2.02 | 0.448 | 12.3% (inactive) | -0.445 (inactive) | -0.000146 (inactive) | 0.00992 (active) | inactive | 16.9% (inactive)
7 | CCOC(=O)C(CC(=O)O)N1CCCCC1 (stereo not drawn) | 485 | -6.2% (inactive) | -40.2% (inactive) | 89.2 | -1.03 | 1.55 | -0.781 | 3.5% (inactive) | -0.367 (inactive) | 4.4e-05 (inactive) | 0.00418 (inactive) | inactive | -13.4% (inactive)
8 | CC1(C)Cc2c(sc3[nH]c(=S)n(Cc4ccco4)c(=O)c23)CO1 | 541 | -15.5% (inactive) | -74.4% (inactive) | 117 | -0.898 | -0.375 | -0.762 | -2.69% (inactive) | -0.361 (inactive) | 2.2e-05 (inactive) | 0.0124 (active) | inactive | -12.6% (inactive)
9 | CCOC(=O)Cn1c(SC)nc2sc3c(c2c1=O)CC(C)(C)OC3 | 655 | -7.4% (inactive) | 1.5% (inactive) | 179 | 1.23 | -1.44 | -0.342 | -0.159% (inactive) | -0.459 (inactive) | -0.000276 (inactive) | 0.00508 (inactive) | inactive | -3.53% (inactive)
10 | CN1CCc2c(sc3ncn4nc(-c5ccccc5O)nc4c23)C1 | 519 | -12.5% (inactive) | -51.6% (inactive) | 125 | 0.947 | -1.25 | 0.576 | 9.39% (inactive) | -0.472 (inactive) | -0.000226 (inactive) | 0.00542 (inactive) | inactive | 87% (active)
11 | Cc1cc(-c2cc(-c3ccc(Cl)cc3)nc(N)c2C#N)co1 | 560 | -6.2% (inactive) | 62.4% (inactive) | 173 | 0.0299 | -0.21 | -0.449 | 7.01% (inactive) | -0.294 (inactive) | 4.6e-06 (inactive) | 0.00537 (inactive) | inactive | 5.58% (inactive)
12 | CCOC(=O)c1c(C)n(C)c2ccc(OC)c(NC(=O)CN3CCN(Cc4ccccc4)CC3)c12 | 291 | 0.8% (inactive) | -14% (inactive) | 93.5 | -0.908 | 0.5 | 1.45 | -6.59% (inactive) | -0.431 (inactive) | -0.000147 (inactive) | 0.00677 (inactive) | inactive | -10.1% (inactive)
13 | O=C1[C@@H]2[C@H](C(=O)N1O)[C@H]1C=C[C@@H]2C1 | 468 | -1% (inactive) | -174% (inactive) | 209 | -1.39 | 1.02 | 0.777 | 1.04% (inactive) | -0.392 (inactive) | -1.7e-05 (inactive) | 0.00509 (inactive) | inactive | 2.48% (inactive)
14 | CCCOc1ccc(N2C(=O)CC(N(Cc3ccc(S(N)(=O)=O)cc3)C(=O)CC)C2=O)cc1 (stereo not drawn) | 441 | -4.6% (inactive) | -308% (inactive) | 184 | -0.613 | 0.516 | 0.905 | -7.28% (inactive) | -0.326 (inactive) | 1.9e-05 (inactive) | 0.00479 (inactive) | inactive | 2.36% (inactive)
15 | Cc1ccc(-c2nn3c(-c4cccc(Cl)c4)nnc3s2)cc1 | 482 | -6.6% (inactive) | -115% (inactive) | 128 | -1.6 | -0.179 | 1.45 | -7.86% (inactive) | -0.434 (inactive) | 7.3e-06 (inactive) | 0.00635 (inactive) | inactive | 26.8% (inactive)
16 | N#Cc1c(SCC(N)=O)nsc1SCc1ccc(Cl)cc1 | 633 | -17.9% (inactive) | -60.5% (inactive) | 148 | 0.999 | -1.2 | -0.0749 | 17.7% (inactive) | -0.406 (inactive) | -1.2e-05 (inactive) | 0.00612 (inactive) | inactive | 26.4% (inactive)
17 | COc1ccc(OC)c(C2NC(=O)c3sc(=S)n(-c4ccccc4)c3N2)c1 (stereo not drawn) | 612 | -8.4% (inactive) | -60.3% (inactive) | 159 | -1 | 0.762 | 1.43 | -6.86% (inactive) | -0.369 (inactive) | -6.5e-05 (inactive) | 0.00525 (inactive) | inactive | -6.25% (inactive)
18 | CCOc1ccc(C2C(C#N)=C(N)SC(N)=C2C#N)cc1OC | 654 | -21.3% (inactive) | 22.8% (inactive) | 177 | 0.539 | -1.2 | 0.0794 | -3.95% (inactive) | -0.291 (inactive) | -3e-05 (inactive) | 0.00675 (inactive) | inactive | 5.29% (inactive)
19 | COc1cc(-c2cc(C(F)(F)F)n3ncc(C(=O)O)c3n2)cc(OC)c1OC | 479 | -8.4% (inactive) | -63% (inactive) | 123 | 0.0221 | -0.381 | 0.038 | 11.3% (inactive) | -0.439 (inactive) | -0.000193 (inactive) | 0.00431 (inactive) | inactive | -8.65% (inactive)
20 | COC(=O)CC1=C(C(=O)OC)C(c2ccc3c(c2Cl)OCO3)C(C#N)=C(N)O1 (stereo not drawn) | 505 | -3% (inactive) | -43.9% (inactive) | 146 | 1.11 | -0.928 | -0.541 | 15% (inactive) | -0.319 (inactive) | -2.9e-06 (inactive) | 0.00617 (inactive) | inactive | 21.8% (inactive)
21 | COC(=O)c1ccc(Cn2nnc3c(sc4nc(N5CCOCC5)c5c(c43)CCCC5)c2=O)o1 | 558 | -14.8% (inactive) | -101% (inactive) | 153 | 0.962 | -1.77 | -0.316 | 24.4% (inactive) | -0.275 (inactive) | 2.3e-06 (inactive) | 0.00716 (inactive) | active; weak signal in gallbladder and intestine | -3.46% (inactive)
